Screening results from PubChem BioAssay.
Sampled rows, rich in hits. Any-hit rate of the full collection: about 6.4%.
TbMetRS inhib: blocks T. brucei methionyl-tRNA synthetase activity. purified T. brucei MetRS, ATP depletion, Kinase-Glo luminescence. inhibition, % at 11.9 µM. AID 624268. 360,000 compounds, 0.4% hits;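 active means inhibition above a per-plate cutoff of the control wells' mean inhibition plus 3 SD, cut at about 5.5% in these data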
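Measured by: Kinase-Glo luciferase luminescence reporting remaining unconsumed ATP. Material: purified T. brucei MetRS enzyme. Doses: 11.9 µM compound single dose, 0.9% DMSO. Medium: HEPES buffer containing pyrophosphatase, BSA, spermine, DTT. Times: 15 min preincubation, 2 h reaction, all 25 °C. Reagent: methionine, ATP and bulk E. coli tRNA.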
CHOP inh: blocks CHOP induction under ER stress; 220,000 compounds, 3.8% hits; AID 2732; CHO-K1 CHOP-promoter luciferase, tunicamycin-induced, 15-18 h; inhibition, % at 10 µM;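 active means compounds that reduced the stress-induced luciferase reporter signal by more than about 70% of percent inhibition, limit read from the data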
EBV gp42 inh: blocks Epstein-Barr virus glycoprotein 42 binding. Q1HVG2. Fluorescence polarization binding assay, mP read-out. inhibition, % (tested at 21.74 µM). 220,000 compounds, 0.42% hits. AID 1085; in the data active means inhibition above about 50%
Target sequence (Q1HVG2 whole entry, looked up): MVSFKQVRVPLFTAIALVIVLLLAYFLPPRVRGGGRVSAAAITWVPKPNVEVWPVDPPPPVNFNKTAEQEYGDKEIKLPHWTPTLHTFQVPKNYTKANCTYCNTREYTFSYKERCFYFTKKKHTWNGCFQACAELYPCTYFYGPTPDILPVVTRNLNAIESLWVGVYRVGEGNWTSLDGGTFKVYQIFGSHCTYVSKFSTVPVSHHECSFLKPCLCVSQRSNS
WT yeast gro inh: growth inhibition of WT yeast, mitochondrial fusion screen; inhibition, % at 10 µM; 190,000 compounds, 2.1% hits; mitochondrial fusion phenotypic screen, WT strain; in the data active means inhibition above about 58%; tested in S. cerevisiae
MPTP inh: blocks calcium-induced mitochondrial swelling | inhibition, % at 10 µM | 360,000 compounds, 1.4% hits | isolated mouse mitochondria, Ca2+ swelling absorbance, 30 min;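 active means inhibition of 50% or more, scaled per plate between neutral and stimulator controls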
GRIN3A LBD mod: modulates the human NR3A ligand-binding domain | NR3A LBD differential scanning fluorimetry, Tm shift; 0% = protein alone, 100% = glycine-bound protein | Tm shift relative to glycine control, % at 25 µM | 340,000 compounds, 2.5% hits | AID 1259313;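 active means melting temperature shift of at least 10% of the positive control shift, at one fixed dose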
Large screens that a line does not name were inactive.

Cc1cc(N/N=C/c2ccccc2)nc(NCc2ccccc2)n1	WT yeast gro inh 61.8
COc1ccc([N+](=O)[O-])cc1NC(=O)C1CCCCC1C(=O)O (configuration not stated)	GRIN3A LBD mod 18
O=C(Nc1cccnc1)c1ccc(Cl)c(S(=O)(=O)N2CCc3ccccc32)c1	WT yeast gro inh 60
CC(C)(C)OC(=O)N[C@@H](Cc1ccccc1)C(=O)N[C@@H](CO)[C@H](O)[C@@H]1C[C@@H]1C(=O)N1CCCC1	none (no result: CHOP inh, EBV gp42 inh, WT yeast gro inh)
N#Cc1c(-c2ccccc2Cl)cc(-c2ccccc2)[nH]c1=S	none (no result: TbMetRS inhib, MPTP inh, GRIN3A LBD mod)
Cc1c(Cl)cccc1NC(=O)CC1Sc2ccccc2NC1=O (configuration not stated)	GRIN3A LBD mod 10 (no result: WT yeast gro inh)
Cc1ccc2nc(/C(C#N)=C/c3ccccc3C(=O)O)[nH]c2c1	none (no result: CHOP inh, EBV gp42 inh, WT yeast gro inh)
CC(=O)Nc1ccc2nc(NC(=O)COc3cccc(C)c3)sc2c1	GRIN3A LBD mod 11.0
O=C(CN1C(=O)NC2(CCc3ccccc32)C1=O)Nc1cccc(F)c1 (configuration not stated)	none (no result: CHOP inh, EBV gp42 inh, WT yeast gro inh)
Cc1cc(C)nc(Nc2n[nH]c(C)n2)n1	none
Cc1occc1C(=O)Nc1ccc2c(c1)OCCO2	none
N#CC1(P(=O)(c2ccccc2)c2ccccc2)CC1	none
CCOc1ccc(CN2CCN(CC(O)Cn3c4ccccc4c4ccccc43)CC2)cc1 (configuration not stated)	CHOP inh 108
COc1ccccc1NC(=O)CC1C(=O)NCCN1C(=O)Nc1ccc(Cl)c(Cl)c1 (configuration not stated)	GRIN3A LBD mod 12
CCCCN(CCCC)Cc1cc2ccccc2c2c1COC2	CHOP inh 76
Cc1ccc(C(=O)CCC(=O)NCc2ccccc2)cc1	GRIN3A LBD mod 51.1 (no result: CHOP inh, EBV gp42 inh, WT yeast gro inh)
O=C(c1ccccc1)c1c2c(cc3sc4ccccc4[n+]13)-c1cccc3cccc-2c13	CHOP inh 82.4
COC(=O)c1ccc(N2CCOCC2)c(NC(=O)Nc2cccc(OC)c2)c1	none
COc1ccc(OC)c(NC(=O)c2cc(-c3ccc(C)cc3O)n[nH]2)c1	CHOP inh 87, GRIN3A LBD mod 28
CCN(CC)C(=O)/C(=C\c1ccc(Br)cc1)NC(=O)c1ccccc1OC	EBV gp42 inh 61
Cc1ccc(C(=O)Nc2ccccc2Oc2ccccc2)cc1[N+](=O)[O-]	WT yeast gro inh 61
CCN(CC)C(=O)C1CCCN(C(=O)Nc2ccc3nsnc3c2)C1 (configuration not stated)	none
COc1ccc(C2C=C(C34CC5CC(CC(C5)C3)C4)NC(=S)N2)cc1OC (configuration not stated)	none
O=C(Nc1ccc2c(c1)CCC2)Nc1ccccc1Cl	GRIN3A LBD mod 10 (no result: CHOP inh, EBV gp42 inh, WT yeast gro inh)
CCOC(=O)c1[nH]c(COC(=O)c2ccccc2NC(=O)c2ccco2)c(C(=O)OCC)c1C	CHOP inh 81.3
CC(NC(=O)c1ccc(Cl)c(S(=O)(=O)N2CCCCCC2)c1)c1cccnc1 (configuration not stated)	none (no result: CHOP inh, EBV gp42 inh, WT yeast gro inh)
COc1cc(/C=N/NC(=Nc2ccc(C)cc2)c2nc3ccccc3s2)ccc1O	CHOP inh 73.8, WT yeast gro inh 74.7
NS(=O)(=O)c1ccc(N/N=C/c2ccncc2)cc1	none (no result: CHOP inh, EBV gp42 inh, WT yeast gro inh)
COc1cccc(CNCCN2CCOCC2)c1OC	none
CC1OC(C(C)(C)C)CC2=C1C(=O)OC(C)(C)O2 (configuration not stated)	none (no result: CHOP inh, EBV gp42 inh, WT yeast gro inh, GRIN3A LBD mod)
CC(C)(C)c1nc2ccccc2c2nnc(SCC(=O)Nc3nccs3)n12	CHOP inh 78 (no result: GRIN3A LBD mod)
Cc1[nH][nH]c(=O)c1C(c1c(C)[nH][nH]c1=O)c1cn(Cc2ccc(Cl)c(Cl)c2)c2ccccc12	WT yeast gro inh 71.0
CSCCC(NS(=O)(=O)c1ccccc1F)C(=O)OCc1ccccc1Cl (configuration not stated)	GRIN3A LBD mod 20
Cc1cc(SCC(=O)c2ccc(O)c(O)c2)n2nc(C)c(-c3ccccc3)c2n1	GRIN3A LBD mod 23 (no result: WT yeast gro inh)
CCn1c(C)c(C(C)=O)c(NCc2ccccc2)nc1=S	GRIN3A LBD mod 14
CCCN(CCC)CCCNC(=O)CCNS(=O)(=O)c1ccc(Br)cc1	none
CSc1nc(-c2ccccc2)nn1C(=O)c1ccccc1	none
Cc1ccc(C)c(S(=O)(=O)NCc2ccncc2)c1	none
Cc1ccccc1Nc1c(-c2cccnc2)nc2ccccn12	none (no result: WT yeast gro inh)
O=C(CSc1nc(-c2ccc(F)cc2)nc2c1Cc1ccccc1O2)Nc1cccc(C(=O)O)c1	EBV gp42 inh 71, GRIN3A LBD mod 19
CCN(CC)S(=O)(=O)c1cccc(C(=O)OC2CC(C)OC2=O)c1 (configuration not stated)	none (no result: CHOP inh, EBV gp42 inh, WT yeast gro inh)
CCC1(C)NC(=O)N(CC(=O)Nc2sc3c(c2C(=O)OC)CCCCC3)C1=O (configuration not stated)	none
N#CCC(CNc1ncc(C(F)(F)F)cc1Cl)OC(=O)c1ccc(Cl)cc1Cl (configuration not stated)	GRIN3A LBD mod 14
O=C(CNc1ccc2ccccc2c1)N/N=C/c1ccc(OC(=O)/C=C/c2ccco2)cc1	GRIN3A LBD mod 21
CCOC(=O)N1CCN(C(=O)/C(=C/c2ccc(Cl)cc2)NC(=O)c2ccccc2)CC1	none
O=C(CCS(=O)(=O)c1ccccc1)Nc1ccc(-c2nc3ccccc3s2)c(O)c1	GRIN3A LBD mod 14.9
O=C(CN1C(=O)c2ccccc2C1=O)OCC(=O)N1CCN(c2ccccc2)CC1	none (no result: CHOP inh, EBV gp42 inh, WT yeast gro inh)
O=[N+]([O-])c1cc([N+](=O)[O-])c2n[nH]c(-c3ccccc3)c2c1	CHOP inh 72
CCN(CC)CCN(C(=O)c1ccc2c(c1)CCCC2)c1nc2ccc(F)cc2s1	none
Cc1ccccc1C(=O)NC=C1C(=O)OC(C)(C)OC1=O	none
Cc1nn(-c2ccccc2)c(Cl)c1C(=O)Nc1nnc(C2CCCC2)s1	CHOP inh 80
CCCCCC(=O)O[C@]1(C(C)=O)CC[C@H]2[C@@H]3CCC4=CC(=O)CC[C@]4(C)[C@H]3CC[C@@]21C	WT yeast gro inh 74
C=CCNC(=O)c1onc(CSc2cccc(C)c2)c1C(=O)O	GRIN3A LBD mod 13
O=C(O)c1ccc(COc2ccccc2C=C2C(=O)c3ccccc3C2=O)cc1	GRIN3A LBD mod 29
CC(=O)c1ccc(OCC(=O)N(C2CCCCC2)C2CCS(=O)(=O)C2)cc1 (configuration not stated)	none (no result: CHOP inh, EBV gp42 inh, WT yeast gro inh)
O=C1CCC(=O)N1c1nc2n(n1)C(c1ccccc1)C=C(c1ccc(Br)cc1)N2 (configuration not stated)	EBV gp42 inh 51
COc1ccc(NC(=O)c2ccc(Cl)c(S(=O)(=O)N3CC(C)OC(C)C3)c2)cn1 (configuration not stated)	none (no result: CHOP inh, EBV gp42 inh, WT yeast gro inh)
COc1cc2c(cc1NC(=O)CSc1ccccc1)oc1ccccc12	GRIN3A LBD mod 35.0
O=C(NCc1nnc(SCC(=O)N2CCCCCC2)o1)c1ccco1	none
COc1ccc(OC)c(/C=N/NC(=O)CCc2ccc(O)c(O)c2)c1	GRIN3A LBD mod 21.9
O=C1c2ccccc2C(=O)C1c1ccc(Br)cc1	none (no result: CHOP inh, EBV gp42 inh, WT yeast gro inh)
COc1c(F)c(F)c(C(=O)Nc2ccc(NC(=O)c3ccco3)cc2)c(F)c1F	CHOP inh 80
O=C1C=C(c2ccc3[nH]ccc3c2)C[C@@H](c2ccc(Cl)cc2)C1	GRIN3A LBD mod 21.6 (no result: CHOP inh, EBV gp42 inh, WT yeast gro inh)
Cc1ccc(C2CC(=O)C=C(Nc3ccc(Cl)cc3)C2)cc1 (configuration not stated)	CHOP inh 73
